We go through six compounds from ChEMBL document CHEMBL4007432, “Discovery and characterization of novel CYP1B1 inhibitors based on heterocyclic chalcones: Overcoming cisplatin resistance in CYP1B1-overexpressing lines” (Eur J Med Chem, 2017).

What is called IC50 is the concentration that gives 50% inhibition. Read a low IC50 as greater potency in that assay. As a reminder, the solubility is the dissolved amount per volume that the medium holds. Usually inhibition stands for the drop in the measured response relative to a control, in per cent.

The target of one data set is T1, Cytochrome P450 1A2 (Homo sapiens, UniProt P05177).
T1 sequence (P05177 whole entry): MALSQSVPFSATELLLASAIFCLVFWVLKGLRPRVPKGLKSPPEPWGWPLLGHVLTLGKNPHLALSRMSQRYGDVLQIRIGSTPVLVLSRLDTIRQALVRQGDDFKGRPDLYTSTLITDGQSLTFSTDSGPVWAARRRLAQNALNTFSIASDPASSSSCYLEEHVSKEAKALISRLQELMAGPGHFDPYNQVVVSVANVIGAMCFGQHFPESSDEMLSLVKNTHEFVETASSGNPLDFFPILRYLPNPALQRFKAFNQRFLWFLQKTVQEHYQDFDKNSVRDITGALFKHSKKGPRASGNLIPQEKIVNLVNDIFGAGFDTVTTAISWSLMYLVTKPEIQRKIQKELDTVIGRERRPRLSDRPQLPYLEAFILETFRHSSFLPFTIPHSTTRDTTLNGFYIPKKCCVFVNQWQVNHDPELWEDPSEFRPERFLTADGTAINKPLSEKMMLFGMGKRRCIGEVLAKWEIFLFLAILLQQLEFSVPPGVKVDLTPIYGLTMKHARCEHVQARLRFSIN
In words: Inhibition of human liver CYP1A2 expressed in Saccharomyces cerevisiae YY7 microsomal membranes using CEC as substrate after 10 mins by fluorescence assay. It is filed as ADME, Microsomal Membrane. Put shortly: (§1)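 Yeast microsomes (YY7 strain carrying human reductase) held 0.5 pmol CYP with an NADP+/glucose-6-phosphate/G6PDH regenerating system in KPi. Fluorogenic substrate per isoform: 7-ER, CEC, EOMCC or DBF. Six serial 1:20 dilutions were tested, DMSO ≤0.5%. Reactions ran 10 min at 37 °C and were stopped with Tris-acetonitrile. Endpoint fluorescence (530/590 nm for resorufin) was fitted by 4-parameter sigmoid. Triplicate, ≥3 experiments.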

Data set [1] concerns the target T2, Cytochrome P450 1B1 (Homo sapiens, UniProt Q16678).
T2 sequence (Q16678 whole entry): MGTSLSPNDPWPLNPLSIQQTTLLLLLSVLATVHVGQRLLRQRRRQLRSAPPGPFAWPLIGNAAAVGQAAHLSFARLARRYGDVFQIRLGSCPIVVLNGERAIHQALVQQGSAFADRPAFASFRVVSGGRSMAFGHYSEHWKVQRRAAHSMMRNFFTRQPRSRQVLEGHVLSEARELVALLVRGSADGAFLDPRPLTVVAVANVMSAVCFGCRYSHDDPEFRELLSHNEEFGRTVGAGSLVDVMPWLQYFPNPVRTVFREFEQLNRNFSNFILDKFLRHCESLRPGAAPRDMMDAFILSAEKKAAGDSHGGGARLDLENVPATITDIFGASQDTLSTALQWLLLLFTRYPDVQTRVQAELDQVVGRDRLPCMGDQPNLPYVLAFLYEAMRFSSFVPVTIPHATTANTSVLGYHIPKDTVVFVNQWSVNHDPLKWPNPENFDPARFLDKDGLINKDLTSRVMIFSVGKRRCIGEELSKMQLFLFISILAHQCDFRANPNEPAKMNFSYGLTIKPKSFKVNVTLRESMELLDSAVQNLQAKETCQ
In words: Inhibition of human liver CYP1B1 expressed in HEK293 cells using CEC as substrate preincubated for 30 mins followed by substrate addition measured after 60 mins by fluorescence assay. It is filed as cell-based. Put shortly: (§2)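 HEK293 cells adapted to suspension were lipid-transfected with pCDM/hCYP1B1, used 24–48 h later and resuspended at 4×10^6/mL. Wells of 100–200×10^3 cells, in triplicate, were preincubated with compound (1 nM–30 µM) for 30 min at 37 °C, 8% CO2. Substrate followed: 7-ER at 5 µM or CEC. Fluorescence was read over 60 min and IC50 obtained by sigmoidal fit.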

The target of data set [2] is T2, Cytochrome P450 1B1. Description: Inhibition of CYP1B1 in human A2780cis cells assessed as potentiation of cisplatin-induced cytotoxicity at 2 times CYP1B1 inhibitory IC50 by MTT assay. It is filed as cell-based. A general note: Tetrazolium assays rely on reduction of a dye to a coloured formazan, in cell work by metabolically active cells.
Data set [3] in a line: Solubility of the compound in pH 6.8 simulated intestinal fluid. It is filed as physicochemical.
Data set [4] addresses T2, Cytochrome P450 1B1. In words: Inhibition of human liver CYP1B1 expressed in Saccharomyces cerevisiae YY7 cells using 7-ethoxyresorufin as substrate after 10 mins by fluorescence assay. It is filed as cell-based. Put shortly: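 Live S. cerevisiae YY7 carrying human CYP1B1 was grown in YP-galactose. Cells were harvested 16–20 h after induction, washed in TE (pH 7.4) and diluted 1:10.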

Data set [5] in a line: Solubility of the compound in pH 7.4 PBS buffer. It is filed as physicochemical.
Data set [6] concerns the target T2, Cytochrome P450 1B1. Description: Inhibition of human liver CYP1B1 expressed in Saccharomyces cerevisiae YY7 microsomal membranes at 5 to 10 uM using 7-ethoxyresorufin as substrate after 10 mins by fluorescence assay. Summed up:
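Single-concentration screen on CYP1B1 yeast microsomes at 5 µM (10 µM per methods), with 7-ER under the regenerating-system endpoint format: 10 min at 37 °C. Percentage inhibition versus a DMSO control; each compound tested twice.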

Data set [7] in a line: Solubility of the compound in pH 1.2 simulated gastric fluid. The class given is physicochemical.
Data set [8] deals with T2, Cytochrome P450 1B1. Description: Inhibition of human liver CYP1B1 expressed in HEK293 cells using 7-ethoxyresorufin as substrate preincubated for 30 mins followed by substrate addition measured after 60 mins by fluorescence assay. It is filed as cell-based. Summed up: as §2
The target in data set [9] is T2, Cytochrome P450 1B1. Description: Inhibition of human liver CYP1B1 expressed in Saccharomyces cerevisiae YY7 microsomal membranes using 7-ethoxyresorufin as substrate after 10 mins by fluorescence assay. Put shortly:
as §1

In the next data set the target is Cytochrome P450 2C19 (Homo sapiens, UniProt P33261). Description: Inhibition of human liver CYP2C19 expressed in Saccharomyces cerevisiae YY7 microsomal membranes using DBF as substrate after 10 mins by fluorescence assay. It is filed as ADME, Microsomal Membrane.
Sequence of Cytochrome P450 2C19 (P33261 whole entry): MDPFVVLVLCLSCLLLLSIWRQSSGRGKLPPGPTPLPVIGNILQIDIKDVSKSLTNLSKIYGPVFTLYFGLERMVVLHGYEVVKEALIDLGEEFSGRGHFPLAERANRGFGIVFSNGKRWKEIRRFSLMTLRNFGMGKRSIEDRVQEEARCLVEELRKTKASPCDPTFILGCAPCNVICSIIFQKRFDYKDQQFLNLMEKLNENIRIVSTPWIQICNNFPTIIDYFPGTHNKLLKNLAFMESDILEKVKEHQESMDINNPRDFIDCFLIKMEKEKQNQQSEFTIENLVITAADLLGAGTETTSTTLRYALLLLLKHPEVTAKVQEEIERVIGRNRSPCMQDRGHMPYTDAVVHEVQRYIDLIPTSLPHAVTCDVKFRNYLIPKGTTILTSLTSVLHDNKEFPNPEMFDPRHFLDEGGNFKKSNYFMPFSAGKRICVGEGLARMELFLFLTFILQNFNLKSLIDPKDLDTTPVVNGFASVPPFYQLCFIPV
A further data set has as its target Cytochrome P450 2C9 (Homo sapiens, UniProt P11712). Description: Inhibition of human liver CYP2C9 expressed in Saccharomyces cerevisiae YY7 microsomal membranes using DBF as substrate after 10 mins by fluorescence assay. The class given is ADME, Microsomal Membrane.
The target of a further data set is Cytochrome P450 2D6 (Homo sapiens, UniProt P10635). In words: Inhibition of human liver CYP2D6 expressed in Saccharomyces cerevisiae YY7 microsomal membranes using EOMCC as substrate after 10 mins by fluorescence assay. The class given is ADME, Microsomal Membrane. Put shortly:
as §1

The next data set addresses T3, Cytochrome P450 1A1 (Homo sapiens, UniProt P04798).
T3 sequence (P04798 whole entry): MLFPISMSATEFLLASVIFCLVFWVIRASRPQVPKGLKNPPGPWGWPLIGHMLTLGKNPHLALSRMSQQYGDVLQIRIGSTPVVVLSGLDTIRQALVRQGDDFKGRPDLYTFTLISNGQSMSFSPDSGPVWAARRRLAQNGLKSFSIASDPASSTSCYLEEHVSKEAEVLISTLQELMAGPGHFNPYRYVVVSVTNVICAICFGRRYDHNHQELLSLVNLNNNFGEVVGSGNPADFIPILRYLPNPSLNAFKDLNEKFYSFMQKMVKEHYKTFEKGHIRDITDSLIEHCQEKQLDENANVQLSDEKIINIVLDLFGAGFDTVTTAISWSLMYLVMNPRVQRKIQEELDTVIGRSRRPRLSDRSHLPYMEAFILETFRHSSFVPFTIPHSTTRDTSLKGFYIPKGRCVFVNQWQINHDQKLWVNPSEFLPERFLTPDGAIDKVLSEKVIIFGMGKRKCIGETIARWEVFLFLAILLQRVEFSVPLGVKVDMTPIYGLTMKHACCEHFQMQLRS
In words: Inhibition of human liver CYP1A1 expressed in Saccharomyces cerevisiae YY7 microsomal membranes using 7-ethoxyresorufin as substrate after 10 mins by fluorescence assay. The class given is ADME, Microsomal Membrane. Summed up: as §1

The next data set addresses Cytochrome P450 3A4 (Homo sapiens, UniProt P08684). In words: Inhibition of human liver CYP3A4 expressed in Saccharomyces cerevisiae YY7 microsomal membranes using DBF as substrate after 10 mins by fluorescence assay. The class given is ADME, Microsomal Membrane.
The target in a further data set is T4, CYP1B1 (Homo sapiens, UniProt Q16678).
T4 sequence (Q16678 whole entry): T2 sequence (Q16678 whole entry)
In words: Inhibition of human liver CYP1B1 expressed in Saccharomyces cerevisiae YY7 microsomal membranes at 1 uM using 7-ethoxyresorufin as substrate after 10 mins by fluorescence assay relative to control. As to conditions: probe 7-ethoxyresorufin; call rule not given here.

Converted amounts (≈) assume the structure as drawn.

Sequence of Cytochrome P450 3A4 (P08684 whole entry): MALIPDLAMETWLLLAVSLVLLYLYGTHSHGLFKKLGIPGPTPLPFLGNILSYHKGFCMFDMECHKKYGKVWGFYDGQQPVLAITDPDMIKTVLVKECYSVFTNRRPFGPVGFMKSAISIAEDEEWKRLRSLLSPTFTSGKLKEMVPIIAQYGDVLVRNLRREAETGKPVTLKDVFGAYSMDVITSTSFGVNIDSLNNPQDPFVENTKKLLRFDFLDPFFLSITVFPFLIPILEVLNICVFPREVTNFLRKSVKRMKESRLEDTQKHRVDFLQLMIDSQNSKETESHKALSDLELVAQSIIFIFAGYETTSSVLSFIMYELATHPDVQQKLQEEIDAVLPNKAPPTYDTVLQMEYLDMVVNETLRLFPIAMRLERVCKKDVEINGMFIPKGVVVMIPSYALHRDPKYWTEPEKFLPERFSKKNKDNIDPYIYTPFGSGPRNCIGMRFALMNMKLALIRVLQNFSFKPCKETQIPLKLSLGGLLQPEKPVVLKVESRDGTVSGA
Sequence of Cytochrome P450 2C9 (P11712 whole entry): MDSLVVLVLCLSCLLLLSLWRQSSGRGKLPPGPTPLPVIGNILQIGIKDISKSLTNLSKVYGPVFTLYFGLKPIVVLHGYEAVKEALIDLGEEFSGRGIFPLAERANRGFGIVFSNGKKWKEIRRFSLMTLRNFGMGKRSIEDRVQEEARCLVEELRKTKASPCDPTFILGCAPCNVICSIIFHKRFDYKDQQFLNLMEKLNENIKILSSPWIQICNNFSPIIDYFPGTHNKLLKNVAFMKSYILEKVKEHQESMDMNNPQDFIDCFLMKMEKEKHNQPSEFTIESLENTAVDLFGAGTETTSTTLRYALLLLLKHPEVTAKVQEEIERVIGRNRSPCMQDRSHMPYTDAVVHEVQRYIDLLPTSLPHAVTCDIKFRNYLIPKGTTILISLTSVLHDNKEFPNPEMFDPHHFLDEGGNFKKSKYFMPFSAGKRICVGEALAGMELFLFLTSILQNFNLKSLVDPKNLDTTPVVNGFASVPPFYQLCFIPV
Sequence of Cytochrome P450 2D6 (P10635 whole entry): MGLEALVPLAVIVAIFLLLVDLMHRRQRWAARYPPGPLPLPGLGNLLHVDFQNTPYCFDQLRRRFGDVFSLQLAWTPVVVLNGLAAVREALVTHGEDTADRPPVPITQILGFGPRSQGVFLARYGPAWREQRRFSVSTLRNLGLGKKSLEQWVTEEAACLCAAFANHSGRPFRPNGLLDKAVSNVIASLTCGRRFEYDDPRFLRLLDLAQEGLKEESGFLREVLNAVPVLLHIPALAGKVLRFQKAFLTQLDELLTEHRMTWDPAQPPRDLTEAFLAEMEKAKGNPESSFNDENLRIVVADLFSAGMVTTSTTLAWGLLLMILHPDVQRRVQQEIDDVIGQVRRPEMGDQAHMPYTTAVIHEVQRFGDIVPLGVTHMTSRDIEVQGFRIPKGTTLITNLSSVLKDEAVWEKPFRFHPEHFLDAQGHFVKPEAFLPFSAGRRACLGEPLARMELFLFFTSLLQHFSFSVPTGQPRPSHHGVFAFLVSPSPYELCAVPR

`COc1ccc2cc(C(=O)/C=C/c3cccnc3)ccc2c1`: the IC50 on Cytochrome P450 1A2 is 1200 nM; at Cytochrome P450 1B1 [1], 4 nM; against Cytochrome P450 1B1 [4], 65 nM; against Cytochrome P450 1B1 [8] it was 8 nM; on Cytochrome P450 1B1 [9], 9 nM; against Cytochrome P450 2C19 it was > 20000 nM. Also, the half-inhibitory concentration (IC50) against Cytochrome P450 2C9 is > 20000 nM; against Cytochrome P450 2D6 it was 5000 nM; on Cytochrome P450 1A1, 795 nM. Besides, the “inhibition (INH)” value on Cytochrome P450 1B1 [2] was “Not Active”; at Cytochrome P450 1B1 [6], “Active”. For the same compound, the solubility in data set [3] is 0.27 µg/mL (≈ 0.933 µM); in data set [5], 20.1 µg/mL (≈ 69.4 µM); in [7], 538 µg/mL (≈ 1860 µM).

Consider `O=C(/C=C/c1ccc2ccccc2c1)c1cccnc1`, for which the IC50 against Cytochrome P450 1A2 is 1200 nM; against Cytochrome P450 1B1 [1] it was 4 nM; against Cytochrome P450 3A4, 18000 nM; against Cytochrome P450 1B1 [4], 64 nM; against Cytochrome P450 1B1 [8] it was 53 nM; against Cytochrome P450 1B1 [9], 10 nM. The 50% inhibitory concentration (IC50) is > 20000 nM at Cytochrome P450 2C19, > 20000 nM against Cytochrome P450 2C9, 10000 nM against Cytochrome P450 2D6 and 742 nM at Cytochrome P450 1A1. For the same compound, the “inhibition (INH)” value is given as “Not Active” at Cytochrome P450 1B1 [2] and “Active” against Cytochrome P450 1B1 [6]. For the same compound, the figures for the solubility in data set [3], in data set [5] and in data set [7] were 0.45 µg/mL (≈ 1.74 µM), 14.5 µg/mL (≈ 56 µM) and 68.6 µg/mL (≈ 264 µM), respectively.

With `COc1ccccc1/C=C/C(=O)c1cccnc1`, the IC50 against Cytochrome P450 1A2 is 220 nM; on Cytochrome P450 3A4, 1520 nM; against Cytochrome P450 1B1 [9] it was 15 nM; against Cytochrome P450 2C19 it was > 20000 nM; on Cytochrome P450 2C9 it was > 20000 nM; against Cytochrome P450 2D6 it was 1740 nM. The same compound had a half-maximal inhibitory concentration (IC50) on Cytochrome P450 1A1 of 4700 nM. For the same compound, the “inhibition (INH)” value against Cytochrome P450 1B1 [6] was “Active”.

`O=c1cc(-c2ccccc2)oc2c1ccc1ccccc12` [ALPHA-NAPHTHOFLAVONE]: the solubility is 0.58 µg/mL (≈ 2.13 µM) in data set [3], 6.85 µg/mL (≈ 25.2 µM) in data set [5] and 6.45 µg/mL (≈ 23.7 µM) in data set [7]. Besides, the “inhibition (INH)” value against Cytochrome P450 1B1 [6] was “Active”. Further, on CYP1B1, the inhibition at 10 min, 1 µM was > 80%.

As to `COc1ccc(/C=C/C(=O)c2cccnc2)c(OC)c1OC`, the concentration for half-maximal inhibition (IC50) was 168 nM against Cytochrome P450 1A2; 11800 nM on Cytochrome P450 3A4; 31 nM against Cytochrome P450 1B1 [9]; > 20000 nM against Cytochrome P450 2C19; > 20000 nM against Cytochrome P450 2C9; 8800 nM against Cytochrome P450 2D6. For the same compound, the midpoint of inhibition against Cytochrome P450 1A1, the IC50, lay at 297 nM. In addition, at Cytochrome P450 1B1 [6], the “inhibition (INH)” value is “Active”.

Turning to `O=C(/C=C/c1cccnc1)c1cccc(Cl)c1`, the IC50 was 238 nM at Cytochrome P450 1A2; 12500 nM at Cytochrome P450 3A4; 59 nM against Cytochrome P450 1B1 [9]; > 20000 nM at Cytochrome P450 2C19; > 20000 nM against Cytochrome P450 2C9; 10600 nM on Cytochrome P450 2D6. For the same compound, the midpoint of inhibition against Cytochrome P450 1A1, the IC50, lay at 3400 nM. Besides, the “inhibition (INH)” value on Cytochrome P450 1B1 [6] was “Active”.
